From ChEMBL document CHEMBL1158565, “Antagonism of 4-substituted 1,4-dihydropyridine-3,5-dicarboxylates toward voltage-dependent L-type Ca2+ channels Ca V 1.3 and Ca V 1.2” (Bioorg Med Chem, 2010)

Assays:
[1] = molecular target: Voltage-dependent L-type calcium channel subunit alpha-1D (Rattus norvegicus, UniProt P27732); test: Antagonist activity at rat Cav1.3 expressed in HEK293 cells assessed as inhibition of voltage pulse-induced calcium current by FLIPR calcium 4 assay; format: functional, cell-based
Chain of Voltage-dependent L-type calcium channel subunit alpha-1D (P27732 whole entry): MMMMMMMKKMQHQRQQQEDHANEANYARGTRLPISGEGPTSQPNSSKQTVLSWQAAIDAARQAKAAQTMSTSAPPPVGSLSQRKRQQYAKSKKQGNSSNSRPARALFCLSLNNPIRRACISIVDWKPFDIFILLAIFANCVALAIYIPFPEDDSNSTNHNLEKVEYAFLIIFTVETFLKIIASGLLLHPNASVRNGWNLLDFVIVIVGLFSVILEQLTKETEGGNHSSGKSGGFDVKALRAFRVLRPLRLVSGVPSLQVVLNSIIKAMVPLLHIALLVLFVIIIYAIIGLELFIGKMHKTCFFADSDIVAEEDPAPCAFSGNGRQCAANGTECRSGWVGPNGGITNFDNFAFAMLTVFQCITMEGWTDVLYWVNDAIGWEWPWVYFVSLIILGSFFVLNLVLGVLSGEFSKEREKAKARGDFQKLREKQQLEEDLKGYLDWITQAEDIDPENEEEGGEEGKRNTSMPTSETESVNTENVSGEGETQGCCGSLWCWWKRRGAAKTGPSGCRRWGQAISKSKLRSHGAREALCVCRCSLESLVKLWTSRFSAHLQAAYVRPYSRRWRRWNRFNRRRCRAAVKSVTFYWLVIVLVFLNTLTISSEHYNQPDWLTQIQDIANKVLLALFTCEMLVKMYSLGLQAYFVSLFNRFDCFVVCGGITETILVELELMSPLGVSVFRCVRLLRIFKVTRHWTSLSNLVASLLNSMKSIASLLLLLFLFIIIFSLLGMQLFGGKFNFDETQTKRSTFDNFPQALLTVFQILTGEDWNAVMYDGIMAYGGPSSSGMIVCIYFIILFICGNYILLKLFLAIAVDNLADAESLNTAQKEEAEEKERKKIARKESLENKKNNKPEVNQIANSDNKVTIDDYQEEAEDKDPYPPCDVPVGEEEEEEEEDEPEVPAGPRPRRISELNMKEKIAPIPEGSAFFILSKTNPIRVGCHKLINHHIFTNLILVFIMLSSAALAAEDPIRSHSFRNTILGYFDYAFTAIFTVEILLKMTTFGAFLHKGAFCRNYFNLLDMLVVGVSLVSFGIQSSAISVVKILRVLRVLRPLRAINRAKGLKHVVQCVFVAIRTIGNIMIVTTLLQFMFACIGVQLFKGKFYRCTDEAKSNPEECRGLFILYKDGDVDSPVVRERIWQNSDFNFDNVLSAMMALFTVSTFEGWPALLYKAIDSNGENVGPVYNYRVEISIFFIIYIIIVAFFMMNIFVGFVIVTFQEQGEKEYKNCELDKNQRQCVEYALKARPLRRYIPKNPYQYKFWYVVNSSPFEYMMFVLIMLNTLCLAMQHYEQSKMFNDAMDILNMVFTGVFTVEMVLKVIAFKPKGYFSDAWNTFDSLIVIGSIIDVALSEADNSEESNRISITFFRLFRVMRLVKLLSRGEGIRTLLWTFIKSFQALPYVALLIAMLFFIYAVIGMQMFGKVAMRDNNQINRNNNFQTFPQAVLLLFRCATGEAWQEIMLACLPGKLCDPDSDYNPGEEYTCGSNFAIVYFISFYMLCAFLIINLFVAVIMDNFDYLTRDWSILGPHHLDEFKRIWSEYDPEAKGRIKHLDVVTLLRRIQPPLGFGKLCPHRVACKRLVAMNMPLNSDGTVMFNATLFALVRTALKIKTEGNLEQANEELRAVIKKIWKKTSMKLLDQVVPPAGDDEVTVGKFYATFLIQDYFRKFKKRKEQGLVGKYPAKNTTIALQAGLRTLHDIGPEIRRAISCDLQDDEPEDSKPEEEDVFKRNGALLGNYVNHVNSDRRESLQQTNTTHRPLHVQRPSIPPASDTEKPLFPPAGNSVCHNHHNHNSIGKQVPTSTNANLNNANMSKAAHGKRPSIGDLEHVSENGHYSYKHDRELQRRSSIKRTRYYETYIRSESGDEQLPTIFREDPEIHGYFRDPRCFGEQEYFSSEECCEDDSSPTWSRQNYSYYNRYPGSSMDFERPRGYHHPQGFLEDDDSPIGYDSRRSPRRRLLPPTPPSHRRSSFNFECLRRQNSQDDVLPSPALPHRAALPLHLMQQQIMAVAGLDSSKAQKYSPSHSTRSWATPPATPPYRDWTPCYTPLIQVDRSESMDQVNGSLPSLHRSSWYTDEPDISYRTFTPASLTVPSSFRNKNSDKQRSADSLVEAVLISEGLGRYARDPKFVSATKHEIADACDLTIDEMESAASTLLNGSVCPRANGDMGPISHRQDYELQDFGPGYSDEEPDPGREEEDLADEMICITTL
Procedure, shortened: (§1)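 HEK293 lines stably expressing Cavβ3 and Cavα2δ-1 plus Cav1.2 α1C (rabbit) or Cav1.3 α1D (rat) were selected with zeocin/hygromycin. Calcium signals were read by FLIPR with Calcium 4 dye. IC50 came from 11-point dose-response curves. Signal percentage error (SD/mean) was 6.4% for Cav1.2 and 4.1% for Cav1.3 cells.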

[2] = molecular target: Voltage-dependent L-type calcium channel subunit alpha-1C (Oryctolagus cuniculus, UniProt P15381); test: Antagonist activity at rabbit Cav1.2 expressed in HEK293 cells assessed as inhibition of voltage pulse-induced calcium current by FLIPR calcium 4 assay; format: functional, cell-based; procedure, shortened: as §1
Chain of Voltage-dependent L-type calcium channel subunit alpha-1C (P15381 whole entry): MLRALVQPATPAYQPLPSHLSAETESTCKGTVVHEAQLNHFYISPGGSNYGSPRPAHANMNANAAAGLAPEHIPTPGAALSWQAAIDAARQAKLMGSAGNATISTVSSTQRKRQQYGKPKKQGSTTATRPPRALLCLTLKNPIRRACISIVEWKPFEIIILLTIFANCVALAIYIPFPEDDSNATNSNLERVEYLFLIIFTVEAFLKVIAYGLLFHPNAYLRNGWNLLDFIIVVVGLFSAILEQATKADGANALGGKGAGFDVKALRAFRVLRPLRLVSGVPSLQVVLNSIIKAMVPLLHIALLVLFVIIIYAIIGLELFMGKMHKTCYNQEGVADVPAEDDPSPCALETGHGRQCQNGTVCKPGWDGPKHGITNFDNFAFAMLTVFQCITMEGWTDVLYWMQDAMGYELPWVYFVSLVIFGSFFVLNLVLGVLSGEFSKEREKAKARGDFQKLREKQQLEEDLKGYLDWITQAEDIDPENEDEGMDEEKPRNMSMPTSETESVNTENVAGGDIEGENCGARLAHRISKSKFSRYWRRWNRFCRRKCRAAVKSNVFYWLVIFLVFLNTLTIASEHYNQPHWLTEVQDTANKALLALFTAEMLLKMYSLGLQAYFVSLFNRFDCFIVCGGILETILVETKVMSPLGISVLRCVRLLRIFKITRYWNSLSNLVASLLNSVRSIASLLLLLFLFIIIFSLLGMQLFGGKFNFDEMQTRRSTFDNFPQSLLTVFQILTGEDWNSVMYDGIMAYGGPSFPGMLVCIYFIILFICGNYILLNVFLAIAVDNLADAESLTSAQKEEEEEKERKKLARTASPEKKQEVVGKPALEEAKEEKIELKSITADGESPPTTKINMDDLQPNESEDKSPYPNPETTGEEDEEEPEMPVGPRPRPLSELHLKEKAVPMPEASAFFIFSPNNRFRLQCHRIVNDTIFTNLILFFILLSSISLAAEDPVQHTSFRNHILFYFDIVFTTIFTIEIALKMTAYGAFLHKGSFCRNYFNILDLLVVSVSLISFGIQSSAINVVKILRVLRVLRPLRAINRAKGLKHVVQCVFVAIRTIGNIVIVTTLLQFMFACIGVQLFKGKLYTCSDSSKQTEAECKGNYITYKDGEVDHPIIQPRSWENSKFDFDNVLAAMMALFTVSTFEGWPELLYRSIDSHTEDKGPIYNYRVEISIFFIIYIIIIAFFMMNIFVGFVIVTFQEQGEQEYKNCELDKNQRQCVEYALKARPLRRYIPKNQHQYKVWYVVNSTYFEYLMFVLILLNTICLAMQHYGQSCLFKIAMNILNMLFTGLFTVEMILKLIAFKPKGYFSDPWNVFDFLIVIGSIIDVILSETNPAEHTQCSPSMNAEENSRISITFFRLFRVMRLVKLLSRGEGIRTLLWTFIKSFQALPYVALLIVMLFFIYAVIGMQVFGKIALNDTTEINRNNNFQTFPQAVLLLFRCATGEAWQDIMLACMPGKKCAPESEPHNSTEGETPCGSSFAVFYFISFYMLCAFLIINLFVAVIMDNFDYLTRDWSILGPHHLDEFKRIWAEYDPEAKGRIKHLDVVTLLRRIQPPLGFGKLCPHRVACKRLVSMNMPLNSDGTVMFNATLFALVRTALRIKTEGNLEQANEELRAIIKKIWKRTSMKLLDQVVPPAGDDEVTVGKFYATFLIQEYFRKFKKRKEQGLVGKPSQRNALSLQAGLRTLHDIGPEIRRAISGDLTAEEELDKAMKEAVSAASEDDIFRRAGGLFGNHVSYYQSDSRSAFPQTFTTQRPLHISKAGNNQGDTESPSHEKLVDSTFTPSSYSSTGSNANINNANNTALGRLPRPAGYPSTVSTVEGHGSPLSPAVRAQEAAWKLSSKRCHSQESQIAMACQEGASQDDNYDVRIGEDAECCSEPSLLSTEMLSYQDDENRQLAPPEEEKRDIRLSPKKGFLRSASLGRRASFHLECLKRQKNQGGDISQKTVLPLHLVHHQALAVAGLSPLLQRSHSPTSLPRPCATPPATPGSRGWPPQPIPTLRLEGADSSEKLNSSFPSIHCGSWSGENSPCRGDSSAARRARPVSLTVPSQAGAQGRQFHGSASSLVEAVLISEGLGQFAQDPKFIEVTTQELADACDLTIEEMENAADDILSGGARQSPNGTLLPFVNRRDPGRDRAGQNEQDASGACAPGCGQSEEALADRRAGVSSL

IC50 [1] | Compound | IC50 [2]
1920 nM | CCOC(=O)C1=C(C)OC(C)=C(C(=O)OCC)C1c1cccc([N+](=O)[O-])c1 | > 4000 nM
45 nM | CCOC(=O)C1=C(C)NC(/C=C/C#N)=C(C(=O)OCC)C1c1cccc([N+](=O)[O-])c1 (stereo unspecified) | 22 nM
117 nM | COC(=O)C1=C(C)NC(C)=C(C(=O)OCc2ccc(OC)c(OC)c2)C1c1cccc([N+](=O)[O-])c1 (stereo unspecified) | 112 nM
43 nM | COC(=O)C1=C(C)NC(C)=C(C(=O)OC2Cc3ccccc3C2)C1c1cccc([N+](=O)[O-])c1 (stereo unspecified) | 72 nM
15 nM | CCOC(=O)C1=C(C)NC(C)=C(C(=O)OCC)C1c1ccccc1SC | 8 nM
213 nM | CCOC(=O)C1=C(C)NC(C=CC(=O)OC)=C(C(=O)OCC)C1c1cccc([N+](=O)[O-])c1 (mixture of isomers) | 313 nM
38 nM | COC(=O)C1=C(C)NC(C)=C(C(=O)OCCCCc2ccccc2)C1c1cccc([N+](=O)[O-])c1 (stereo unspecified) | 10 nM
550 nM | COC(=O)C1=C(C)NC(C)=C(C(=O)OCCNC(=O)C(F)(F)F)C1c1cccc([N+](=O)[O-])c1 (stereo unspecified) | 410 nM
2320 nM | CCOC(=O)C1=C(C)NC(C)=C(C(C)=O)C1c1ccc2ccccc2c1 (stereo unspecified) | 2220 nM
10 nM | C=C(C)C(=O)OCCOC(=O)C1=C(C)NC(C)=C(C(=O)OCC)C1c1cccc([N+](=O)[O-])c1 (stereo unspecified) | 10 nM
23 nM | COC(=O)C1=C(C)NC(C)=C(C(=O)OCc2cccs2)C1c1cccc([N+](=O)[O-])c1 (stereo unspecified) | 31 nM
211 nM | CCOC(=O)C1=C(C)NC(C)=C(C(=O)OCCC#N)[C@H]1c1cccc([N+](=O)[O-])c1 | 51 nM
45 nM | CCOC(=O)C1=C(C)NC(CO)=C(C(=O)OCC)C1c1cccc([N+](=O)[O-])c1 (stereo unspecified) | 49 nM
11 nM | COC(=O)C1=C(C)NC(C)=C(C(=O)OCCC(C)c2ccccc2)C1c1cccc([N+](=O)[O-])c1 (stereo unspecified) | 6 nM
10 nM | C=CCOC(=O)C1=C(C)NC(C)=C(C(=O)OC)C1c1ccccc1[N+](=O)[O-] (stereo unspecified) | 8 nM
37 nM | CCOC(=O)C1=C(C)NC(COC(C)=O)=C(C(=O)OCC)C1c1cccc([N+](=O)[O-])c1 (stereo unspecified) | 10 nM
270 nM | COC(=O)C1=C(C)NC(C)=C(C(=O)OCCC(c2ccccc2)c2ccccc2)C1c1cccc([N+](=O)[O-])c1 (stereo unspecified) | 100 nM
589 nM | COC(=O)C1=C(C)NC(C)=C(C(=O)OCCC#N)[C@H]1c1cccc([N+](=O)[O-])c1 | 143 nM
15 nM | C=CCOC(=O)C1=C(C)NC(C)=C(C(=O)OC)C1c1cccc([N+](=O)[O-])c1 (stereo unspecified) | 15 nM
74 nM | COC(=O)C1=C(C)NC(C)=C(C(=O)OCc2ccc(-c3ccccc3)cc2)C1c1cccc([N+](=O)[O-])c1 (stereo unspecified) | 69 nM
350 nM | COCC1=C(C(=O)OC)C(c2cccc([N+](=O)[O-])c2)C(C(=O)OC)=C(C)N1 (stereo unspecified) | 115 nM
11 nM | COC(=O)C1=C(C)NC(C)=C(C(=O)OCCCOc2ccccc2)C1c1cccc([N+](=O)[O-])c1 (stereo unspecified) | 9 nM

IC50 [1] | Compound | IC50 [2]
105 nM | CCCC1=C(C(=O)OCC)C(c2cccc([N+](=O)[O-])c2)C(C(=O)OCC)=C(C)N1 (stereo unspecified) | 18 nM
> 4000 nM | CCOC(=O)C1=C(C)NC2=C(C(=O)OC2)C1c1cccc([N+](=O)[O-])c1 (stereo unspecified) | > 4000 nM
39 nM | COC(=O)C1=C(C)NC(C)=C(C(=O)OCCc2ccc(Cl)cc2)C1c1cccc([N+](=O)[O-])c1 (stereo unspecified) | 8 nM
37 nM | COC(=O)C1=C(C)NC(C)=C(C(=O)OC/C=C/c2ccccc2)C1c1cccc([N+](=O)[O-])c1 (stereo unspecified) [PRANIDIPINE] | 37 nM
5070 nM | COC(=O)C1=C(C)NC(C)=C(C(=O)OCC23CC4CC(C)(CC(C)(C4)C2)C3)C1c1cccc([N+](=O)[O-])c1 (stereo unspecified) | 685 nM
53 nM | CCOC(=O)C1=C(C)NC(CCl)=C(C(=O)OCC)C1c1cccc([N+](=O)[O-])c1 (stereo unspecified) | 10 nM
58 nM | CCOC(=O)C1=C(C)NC(C)=C(C(=O)OCC)C1c1ccc(F)cc1F | 20 nM
38 nM | COC(=O)C1=C(C)NC(C)=C(C(=O)OCCCCc2ccc(OC)cc2)C1c1cccc([N+](=O)[O-])c1 (stereo unspecified) | 17 nM
21 nM | COC(=O)C1=C(C)NC(C)=C(C(=O)OCC2CC2)C1c1cccc([N+](=O)[O-])c1 (stereo unspecified) | 28 nM
790 nM | CCOC(=O)C1=C(C)NC(COC)=C(C(=O)OC)C1c1ccccc1[N+](=O)[O-] (stereo unspecified) | 1760 nM
47 nM | C=C(C)CCOC(=O)C1=C(C)NC(C)=C(C(=O)OC)C1c1cccc([N+](=O)[O-])c1 (stereo unspecified) | 23 nM
28 nM | COC(=O)C1=C(C)NC(C)=C(C(=O)OCc2cccc(F)c2)C1c1cccc([N+](=O)[O-])c1 (stereo unspecified) | 22 nM
2160 nM | C=CCOC(=O)C1=C(C)NC(C)=C(C(=O)OCC)C1c1ccc2ccccc2c1 (stereo unspecified) | 1310 nM
170 nM | CCOC(=O)C1=C(C)NC(COC(=O)c2ccccc2)=C(C(=O)OCC)C1c1cccc([N+](=O)[O-])c1 (stereo unspecified) | 210 nM
21 nM | COC(=O)C1=C(C)NC(C)=C(C(=O)OCC(F)(F)F)C1c1cccc([N+](=O)[O-])c1 (stereo unspecified) | 16 nM
15 nM | COC(=O)C1=C(C)NC(C)=C(C(=O)OCc2ccco2)C1c1cccc([N+](=O)[O-])c1 (stereo unspecified) | 20 nM
20 nM | COC(=O)C1=C(C)NC(C)=C(C(=O)OCc2ccc(F)c(F)c2)C1c1cccc([N+](=O)[O-])c1 (stereo unspecified) | 7 nM
78 nM | COC(=O)C1=C(C)NC(C)=C(C(=O)OCCC#N)C1c1cccc([N+](=O)[O-])c1 (stereo unspecified) | 26 nM
930 nM | COC(=O)C1=C(C)NC(C)=C(C(=O)O)C1c1cccc([N+](=O)[O-])c1 (stereo unspecified) | 900 nM
13900 nM | CCOC(=O)C1=C(C)NC(C)=C(C(=O)OC=O)C1c1cccc([N+](=O)[O-])c1 (stereo unspecified) | 33300 nM
15 nM | C=CCOC(=O)C1=C(C)NC(C)=C(C(=O)OCC)C1c1cccc([N+](=O)[O-])c1 (stereo unspecified) | 25 nM
46 nM | COC(=O)C1=C(C)NC(C)=C(C(=O)OCCOc2ccccc2Cl)C1c1cccc([N+](=O)[O-])c1 (stereo unspecified) | 19 nM

IC50 [1] | Compound | IC50 [2]
10 nM | CCOC(=O)C1=C(C)NC(C)=C(C(=O)OCC)C1c1cccc(F)c1F | 15 nM
12 nM | COC(=O)C1=C(C)NC(C)=C(C(=O)OCCOCc2ccccc2)C1c1cccc([N+](=O)[O-])c1 (stereo unspecified) | 9 nM
22 nM | COC(=O)C1=C(C)NC(C)=C(C(=O)OCCCl)C1c1cccc([N+](=O)[O-])c1 (stereo unspecified) | 26 nM
137 nM | CCOC(=O)C1=C(C)NC(C)=C(C(=O)OCCC#N)[C@@H]1c1cccc([N+](=O)[O-])c1 | 50 nM
20 nM | CCCCC1=C(C(=O)OCC)C(c2cccc([N+](=O)[O-])c2)C(C(=O)OCC)=C(C)N1 (stereo unspecified) | 20 nM
34 nM | COC(=O)C1=C(C)NC(C)=C(C(=O)OCc2c(Cl)cc(Cl)cc2Cl)C1c1cccc([N+](=O)[O-])c1 (stereo unspecified) | 10 nM
130 nM | CCCCCOC(=O)C1=C(C)NC(C)=C(C(=O)OCC)C1c1cccc([N+](=O)[O-])c1 (stereo unspecified) | 49 nM
615 nM | CCOC(=O)C1=C(C)NC(C(OCC)OCC)=C(C(=O)OCC)C1c1cccc([N+](=O)[O-])c1 (stereo unspecified) | 460 nM
96 nM | CCOC(=O)C1=C(C)NC(COC)=C(C(=O)OC)C1c1cccc([N+](=O)[O-])c1 (stereo unspecified) | 14 nM
82 nM | CCOC(=O)C1=C(C)NC(C)=C(C(=O)OCCOC)C1c1cccc([N+](=O)[O-])c1 (stereo unspecified) | 16 nM
399 nM | COC(=O)C1=C(C)NC(C)=C(C(=O)OCCC#N)[C@@H]1c1cccc([N+](=O)[O-])c1 | 262 nM
15 nM | COC(=O)C1=C(C)NC(C)=C(C(=O)OCc2ccccc2)C1c1cccc([N+](=O)[O-])c1 (stereo unspecified) | 25 nM
10 nM | COC(=O)C1=C(C)NC(C)=C(C(=O)OC2C=CCCC2)C1c1cccc([N+](=O)[O-])c1 (stereo unspecified) | 10 nM
79 nM | COC(=O)C1=C(C)NC(C)=C(C(=O)OCc2ccc(OC)cc2)C1c1cccc([N+](=O)[O-])c1 (stereo unspecified) | 51 nM
22 nM | COC(=O)C1=C(C)NC(C)=C(C(=O)OCc2ccc3c(c2)OCO3)C1c1cccc([N+](=O)[O-])c1 (stereo unspecified) | 13 nM
2310 nM | COC(=O)C1=C(C)N=C(C)/C(=C(/O)OC)C1(C)c1ccccc1 (stereo unspecified) | 1470 nM
35 nM | C#CCCOC(=O)C1=C(C)NC(C)=C(C(=O)OC)C1c1cccc([N+](=O)[O-])c1 (stereo unspecified) | 31 nM
1150 nM | CC1=C(C#N)C(c2cccc(F)c2F)C(C#N)=C(C)N1 | 1610 nM
610 nM | CCOC(=O)C1=C(C)NC(CN2CCN(c3ccccc3)CC2)=C(C(=O)OCC)C1c1cccc([N+](=O)[O-])c1 (stereo unspecified) | 630 nM
35 nM | COC(=O)C1=C(C)NC(C)=C(C(=O)OC)C1c1ccccc1SC | 8 nM

Compound | IC50 [1] | IC50 [2]
CCOC(=O)C1=C(C)NC(C)=C(C(=O)OCc2ccc([N+](=O)[O-])cc2)C1c1cccc([N+](=O)[O-])c1 (stereo unspecified) | 140 nM | 130 nM
COC(=O)C1=C(C)NC(C)=C(C(=O)OCc2cc([N+](=O)[O-])cc([N+](=O)[O-])c2)C1c1cccc([N+](=O)[O-])c1 (stereo unspecified) | 40 nM | 55 nM
CCOC(=O)C1=C(C)NC(/C=C/c2ccc([N+](=O)[O-])cc2)=C(C(=O)OCC)C1c1cccc([N+](=O)[O-])c1 (stereo unspecified) | 2060 nM | 1940 nM
COC(=O)C1=C(C)NC(C)=C(C(=O)OCC(C)[N+](=O)[O-])C1c1cccc([N+](=O)[O-])c1 (stereo unspecified) | 111 nM | 108 nM
